Measured values as given in ChEMBL document CHEMBL3297648, “Diterpenoids from the Chinese liverwort Heteroscyphus tener and their antiproliferative effects” (J Nat Prod, 2014).
Active and inactive are the calls of the source. No cut-off for these calls is given here.

Experiments:
[1] = Decrease in cyclin E protein expression in human PC3 cells by western blot analysis; type: functional, cell-based; settings: PC-3, TDE = time-dependent effect
In short: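 Western blot of cyclin D1, cyclin E, Cdk4 and p21 in PC3 and DU145 lysates. Lysis in RIPA buffer plus protease inhibitors, BCA quantification, 12% SDS-PAGE, nitrocellulose transfer, milk block, primaries overnight at 4 °C, secondary 1:2000 for 45 min, ECL read-out. GAPDH served as loading control.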

[2] = tested on: DU-145; experiment: Induction of apoptosis in human DU145 cells assessed as necrotic cells at 20 uM after 4 hrs by Annexin V-FITC/propidium iodide staining based flow cytometry (reference value: 0.21%); type: functional
In short: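 Cells seeded in 6-well plates for 24 h, then given 20 μM for the stated times. Cells were trypsinized, PBS-washed, stained with annexin V-FITC/PI, and analysed immediately by flow cytometry. Means ± SD of three independent experiments; Student's t test against untreated control.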

[3] = Cell cycle arrest in human PC3 cells assessed as accumulation at G2/M phase at 10 uM after 24 hrs by propidium iodide staining based flow cytometry (reference value: 10.43%); type: functional; settings: PC-3
[4] = tested on: PC-3; experiment: Antiproliferative activity against human PC3 cells assessed as inhibition of cell viability at 20 uM pretreated for 1 hr with 5 mM antioxidant NAC measured after 24 hrs by MTT assay; type: functional, cell-based
[5] = tested on: DU-145; experiment: Induction of ROS generation in human DU145 cells at 20 uM measured up to 6 hrs by DCFH-DA staining based flow cytometry; type: functional, cell-based
In short: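 Cells exposed to 20 μM for the indicated times, then loaded with 10 μM DCFH-DA for 30 min at 37 °C. Washed, resuspended in PBS and read at once by flow cytometry. ROS expressed as ratio relative to untreated control.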

[6] = tested on: PC-3; experiment: Induction of apoptosis in human PC3 cells assessed as PARP cleavage at 20 uM after 12 hrs by western blot analysis; type: functional, cell-based
In short: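 Cells exposed to 20 μM for the stated times. Lysis in RIPA plus protease inhibitors, BCA protein assay, equal protein on 12% SDS-PAGE, transfer to nitrocellulose. Blocking in 5% milk/TBST 1 h; primary antibodies overnight at 4 °C; secondary 1:2000 for 45 min; ECL detection. GAPDH served as loading control.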

## C=C[C@@](C)(O)CC[C@@H]1C(C)=CC[C@@H]2C(C)(C)CCC[C@@]12C
[1]
  inhibition: tde
[2]
  Activity: 1.54%
[3]
  Activity: 11.1%
[4]
  inhibition: inactive
[5]
  Activity: Active
[6]
  Activity: Active
